Consider 45 compounds from ChEMBL document CHEMBL2069204, “N-1-Alkyl-2-oxo-2-aryl amides as novel antagonists of the TRPA1 receptor” (Bioorg Med Chem Lett, 2012).

≈ marks a conversion by molar mass, not a printed value. Calls of active or inactive are those of the source. The rule behind the calls is not given here.

Data set [1] deals with T1, Transient receptor potential cation channel subfamily A member 1 (Homo sapiens, UniProt O75762). As to the kind of experiment: Antagonist activity at human TRPA1 expressed in HEK293 cells assessed as inhibition of Ca2+-induced intracellular calcium flux by FLIPR assay. The format is functional, cell-based. The method in brief:
(§1)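 Fluorescence-based TRPA1 antagonist assay with the agonist as the stimulus: Ca2+ for line 1 and Zn2+ for line 2. Results are reported as pIC50. Compounds with pIC50 > 5 were checked by automated electrophysiology on IonWorks to exclude autofluorescence artefacts. The IC50s from the two agonist formats were pooled and treated as one data set.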
On the technique in general: Calcium assays in cells follow changes in intracellular calcium, usually with a dye or a luminescent sensor.

The target of data set [2] is T1, Transient receptor potential cation channel subfamily A member 1. Briefly: Antagonist activity at human TRPA1 expressed in HEK293 cells assessed as inhibition of Zn2+-induced intracellular calcium flux by FLIPR assay. Format: functional, cell-based. The method in brief:
as §1

A short description of data set [3]: Solubility of the compound in phosphate buffer at pH 7.4 by dried DMSO method. Format: physicochemical. The method in brief: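 Measured by the 'dried DMSO' method in phosphate buffer at pH 7.4. Results are binned as low (<1–5 μM), medium (5–25 μM) or good (>25 μM).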
Data set [4] in a line: Metabolic stability in human microsomes assessed as glutathione adduct formation.

T1 sequence (O75762 whole entry): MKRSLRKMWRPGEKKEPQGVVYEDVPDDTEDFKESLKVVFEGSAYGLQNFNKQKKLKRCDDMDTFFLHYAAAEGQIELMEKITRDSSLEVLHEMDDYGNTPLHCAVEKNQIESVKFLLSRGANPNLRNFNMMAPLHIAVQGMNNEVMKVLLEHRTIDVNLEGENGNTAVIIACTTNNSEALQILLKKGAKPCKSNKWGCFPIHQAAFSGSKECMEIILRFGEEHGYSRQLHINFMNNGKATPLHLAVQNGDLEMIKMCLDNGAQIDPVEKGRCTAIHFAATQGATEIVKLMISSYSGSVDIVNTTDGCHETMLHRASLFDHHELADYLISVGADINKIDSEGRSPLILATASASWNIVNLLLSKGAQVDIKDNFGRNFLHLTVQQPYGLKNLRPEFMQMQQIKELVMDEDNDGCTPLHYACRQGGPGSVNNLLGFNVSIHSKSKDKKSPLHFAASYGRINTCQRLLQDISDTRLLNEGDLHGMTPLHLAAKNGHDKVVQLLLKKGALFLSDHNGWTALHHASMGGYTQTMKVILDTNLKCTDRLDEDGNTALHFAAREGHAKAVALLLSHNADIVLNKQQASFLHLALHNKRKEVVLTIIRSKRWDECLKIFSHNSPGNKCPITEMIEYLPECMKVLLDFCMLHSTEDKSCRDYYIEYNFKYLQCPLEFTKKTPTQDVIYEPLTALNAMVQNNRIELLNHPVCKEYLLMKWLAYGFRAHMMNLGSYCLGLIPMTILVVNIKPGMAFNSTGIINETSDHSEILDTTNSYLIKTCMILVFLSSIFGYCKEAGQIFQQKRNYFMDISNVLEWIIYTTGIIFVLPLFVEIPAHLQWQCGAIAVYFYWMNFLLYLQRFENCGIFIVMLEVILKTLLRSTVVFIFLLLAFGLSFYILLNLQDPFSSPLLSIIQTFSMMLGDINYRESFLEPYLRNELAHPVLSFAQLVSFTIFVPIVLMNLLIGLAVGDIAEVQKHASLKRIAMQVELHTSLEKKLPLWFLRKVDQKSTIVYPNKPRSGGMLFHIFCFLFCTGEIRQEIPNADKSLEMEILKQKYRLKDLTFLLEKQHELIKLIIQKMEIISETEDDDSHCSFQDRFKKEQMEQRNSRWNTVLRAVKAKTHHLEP

As for `CC(C)C(NC(=O)c1ccc(Cl)cc1Cl)C(=O)c1ccc(C#N)cc1` (stereo unspecified), the IC50 (usually the concentration at which inhibition is half-maximal) is 5.01 µM in data set [1] and 2.51 µM in data set [2].

For the compound `CC(C)(C)C(NC(=O)c1ccccc1)C(=O)c1ccc(Cl)cc1` (stereo unspecified), the values for the IC50 in data set [1] and in data set [2] were 1 µM and 0.398 µM, respectively.

With `Cc1noc(C(C)C)c1C(=O)NC(C(=O)c1ccc(C#N)cc1)C(C)C` (stereo unspecified), the IC50 in data set [1] was 1.58 µM; in data set [2], 2 µM.

For the compound `CC(C)C(NC(=O)c1ccccc1)C(=O)c1ccc(N)cc1` (racemic), the pIC50 entry in data set [1] and in data set [2] was “inactive” each time.

Consider `Cc1noc(C(C)C)c1C(=O)NC(C(=O)c1ccc(C#N)c(F)c1)C(C)(C)C` (stereo unspecified), for which the solubility (kinetic) (in general, solubility judged after dilution from a stock solution rather than from solid) in data set [3] was determined as 80 µM (≈ 30.8 µg/mL). In data set [2], the IC50 is 0.2 µM.

Regarding `CC(C)C(C)(NC(=O)c1ccccc1)C(=O)c1ccc(Cl)cc1` (stereo unspecified), the IC50 in data set [1] was 3.16 µM. Moreover, the pIC50 (as a rule, the IC50 on a negative log10 scale, so that one unit is a factor of ten) in data set [2] was “inactive”.

With `CC(C)C(NC(=O)c1cc(C(F)(F)F)ccc1Cl)C(=O)c1ccc(C#N)cc1` (stereo unspecified), the IC50 in data set [1] was 0.398 µM; in data set [2], 0.316 µM.

Consider `CC(C)C(NC(=O)c1ccccc1)C(=O)c1ccc(C#N)cc1` (racemic), for which the IC50 in data set [1] was 3.98 µM. For the same compound, in data set [3], the kinetic solubility came out at 150 µM (≈ 46 µg/mL).

On to `Cc1noc(-c2ccccc2)c1C(=O)NC(C(=O)c1ccc(C#N)cc1)C(C)C` (stereo unspecified), for which the IC50 was 7.94 µM in data set [1] and 3.98 µM in data set [2].

For `CC(C)C(NC(=O)OC(C)(C)C)C(=O)c1ccc(C#N)cc1` (stereo unspecified), the IC50 is 6.31 µM in data set [1] and 2.51 µM in data set [2].

Regarding `O=C(NC(C(=O)c1ccc(Cl)cc1)C1CC1)c1ccccc1` (stereo unspecified), the IC50 in data set [1] and in data set [2] was 2 µM in each case.

Regarding `CC(C)C(NC(=O)c1cc(Cl)ccc1F)C(=O)c1ccc(C#N)cc1` (stereo unspecified), the pIC50 entry in data set [1] was “inactive”. Also, the IC50 in data set [2] is 2 µM.

Consider `CC(C)C(NC(=O)c1ccc(Cl)cc1F)C(=O)c1ccc(C#N)cc1` (stereo unspecified), for which the IC50 in data set [1] was 3.16 µM; in data set [2], 3.98 µM.

Take `CC(C)C(NC(=O)c1ccccc1)C(=O)c1cccc(Cl)c1` (racemic): in data set [1], the pIC50 result was “inactive”. Also, in data set [2], the pIC50 is less than 4.5.

Take `Cc1noc(C(C)C)c1C(=O)NC1C(=O)c2ccc(Cl)cc2CC1(C)C` (stereo unspecified): the pIC50 entry in data set [2] is “inactive”.

For the compound `CC(C)C(NC(=O)c1cnn(C(C)(C)C)c1C(F)(F)F)C(=O)c1ccc2nonc2c1` (stereo unspecified), in data set [2], the IC50 is 0.398 µM.

For the compound `CC(C)C(NC(=O)c1ccccc1C(F)(F)F)C(=O)c1ccc(C#N)cc1` (stereo unspecified), the figures for the IC50 in data set [1] and in data set [2] were 3.16 µM and 5.01 µM, respectively.

For `CC(C)C(NC(=O)NC(C)(C)C)C(=O)c1ccc(Cl)cc1` (stereo unspecified), the values for the IC50 in data set [1] and in data set [2] were 2 µM and 2.51 µM, respectively.

In the case of `CCCC(NC(=O)c1ccccc1)C(=O)c1ccc(Cl)cc1` (stereo unspecified), the pIC50 result in data set [1] and in data set [2] was “inactive” in each case.

Take `CC(C)C(NC(=O)c1ccccc1)C(=O)c1ccc(Cl)cc1` (single isomer, unassigned; isomer 1): the IC50 in data set [1] was 1 µM; in data set [2], 0.398 µM.

Turning to `CC(C)C(NC(=O)c1cnoc1C(C)(C)C)C(=O)c1ccc(C#N)cc1` (stereo unspecified), the figures for the IC50 in data set [1] and in data set [2] were 1 µM and 0.501 µM, respectively.

In the case of `CC(C)C(NC(=O)Nc1ccc(F)cc1)C(=O)c1ccc(C#N)cc1` (stereo unspecified), the pIC50 entry in data set [1] and in data set [2] was “inactive” each time.

For the compound `CC(C)C(NC(=O)OC(C)(C)C)C(=O)c1ccc(Cl)cn1` (stereo unspecified), the figures for the IC50 in data set [1] and in data set [2] were 5.01 µM and 15.8 µM, respectively.

As to `CCCCCCCCCC(=O)NC(C(=O)c1ccc(C#N)cc1)C(C)C` (stereo unspecified), the results for the IC50 in data set [1] and in data set [2] were 2 µM and 1 µM, respectively.

With `CC(C)C(NC(=O)c1ccccc1)C(=O)c1ccc(S(C)(=O)=O)cc1` (racemic), the pIC50 entry in data set [1] and in data set [2] was “inactive” in each case.

`CC(C)C(NC(=O)N1CCc2ccccc2C1)C(=O)c1ccc(C#N)cc1` (stereo unspecified): the IC50 in data set [1] and in data set [2] was 5.01 µM in each case. In addition, the Stability entry in data set [4] is “Unstable”.

With `CC(C)C(NC(=O)N(C)C(C)(C)C)C(=O)c1ccc(Cl)cc1` (stereo unspecified), the IC50 in data set [1] is 0.251 µM; in data set [2], 0.631 µM.

As for `CC(C)C(NC(=O)c1ccc(Cl)cc1)C(=O)c1ccc(C#N)cc1` (stereo unspecified), in data set [1], the IC50 is 0.398 µM.

In the case of `CC(C)C(NC(=O)c1cc2ccccc2n1C)C(=O)c1ccc(C#N)cc1` (stereo unspecified), the IC50 in data set [1] is 3.98 µM; in data set [2], 1.58 µM.

On to `O=C(NC1(C(=O)c2ccc(Cl)cc2)CCC1)c1ccccc1`, for which the pIC50 result in data set [1] and in data set [2] was “inactive” each time.

For `CC(C)C(NC(=O)c1ccccc1)C(=O)c1ccc(F)cc1` (racemic), the IC50 is 5.01 µM in data set [1] and 7.94 µM in data set [2].

On to `COc1ccc(C(=O)NC(C(=O)c2ccc(C#N)cc2)C(C)C)cc1` (stereo unspecified), for which the IC50 is 12.6 µM in data set [1] and 6.31 µM in data set [2].

With `CC(C)C(NC(=O)c1ccccc1)C(=O)c1ccc(Br)cc1` (racemic), the IC50 in data set [1] is 7.94 µM; in data set [2], 1.26 µM.

Turning to `C=CCN(CC=C)c1ccc(C(=O)C(NC(=O)c2ccccc2)C(C)C)cc1` (racemic), the pIC50 result in data set [1] is “inactive”. Moreover, the pIC50 in data set [2] was less than 4.5.

For `CC(C)C(NC(=O)c1ccccc1)C(=O)c1ccc(Cl)cc1` (racemic), the IC50 is 2.51 µM in data set [1] and 1.26 µM in data set [2].

With `CC(C)C(NC(=O)c1ccccc1)C(=O)c1ccccc1` (racemic), the pIC50 entry in data set [1] is “inactive”. Moreover, the pIC50 in data set [2] was less than 4.5.

As for `CC(C)C(NC(=O)c1ccccc1)C(=O)c1ccc(Cl)cc1` (single isomer, unassigned; isomer 2), the pIC50 entry in data set [1] and in data set [2] was “inactive” throughout.

In the case of `CC(C)C(NC(=O)N(C)C(C)(C)C)C(=O)c1ccc(C#N)cc1` (stereo unspecified), in data set [1], the IC50 is 3.98 µM.

For the compound `CC(C)C(NC(=O)c1ccccc1)C(=O)c1ccc([N+](=O)[O-])cc1` (racemic), the results for the IC50 in data set [1] and in data set [2] were 0.316 µM and 0.251 µM, respectively.

In the case of `CC(C)C(NC(=O)NCc1ccccc1)C(=O)c1ccc(C#N)cc1` (stereo unspecified), the pIC50 entry in data set [1] and in data set [2] was “inactive” throughout.

With `CC(C)C(NC(=O)c1cc(Cl)ccc1C(F)(F)F)C(=O)c1ccc([N+](=O)[O-])cc1` (stereo unspecified), in data set [3], the solubility (kinetic) is less than 1 µM. In addition, the IC50 in data set [2] is 0.01 µM.

Turning to `CC(C)C(NC(=O)OC(C)(C)C)C(=O)c1ccc(Cl)cc1` (stereo unspecified), the IC50 was 1 µM in data set [1] and 0.794 µM in data set [2].

For `CC(C)C(NC(=O)OC(C)(C)C)C(=O)c1ccc(C#N)c(F)c1` (stereo unspecified), the IC50 in data set [1] is 1.26 µM; in data set [2], 2 µM.

For the compound `O=C(CNC(=O)c1ccccc1)c1ccc(Cl)cc1`, the pIC50 result in data set [1] and in data set [2] was “inactive” each time.

In the case of `CC(C)C(NC(=O)c1ccccc1)C(=O)c1ccc(Cl)c(Cl)c1` (racemic), in data set [1], the IC50 is 3.98 µM.
